{
  "source": "paper PMC5598522",
  "about": "(Toxicology Reports, 2014)",
  "key": {"dopamine D2L receptor": {"biological_target": "dopamine D2L receptor (Homo sapiens, UniProt P14416)", "sequence (P14416 whole entry)": "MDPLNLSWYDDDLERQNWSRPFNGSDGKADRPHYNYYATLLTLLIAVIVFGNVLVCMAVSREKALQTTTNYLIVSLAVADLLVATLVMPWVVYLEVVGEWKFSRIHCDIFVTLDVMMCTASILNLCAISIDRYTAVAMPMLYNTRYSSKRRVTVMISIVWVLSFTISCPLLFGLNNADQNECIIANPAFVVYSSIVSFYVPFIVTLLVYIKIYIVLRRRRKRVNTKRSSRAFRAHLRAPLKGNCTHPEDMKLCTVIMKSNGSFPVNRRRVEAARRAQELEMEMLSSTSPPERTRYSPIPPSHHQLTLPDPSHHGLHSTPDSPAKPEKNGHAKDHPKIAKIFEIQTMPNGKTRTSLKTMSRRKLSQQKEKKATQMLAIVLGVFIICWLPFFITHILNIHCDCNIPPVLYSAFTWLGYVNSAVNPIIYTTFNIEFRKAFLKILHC", "assay": "Dopamine D2L receptor radioligand binding", "conditions": "10 μM, human recombinant CHO cells", "how_it_was_run": "(§1)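 Human recombinant receptors expressed in CHO cells (D1, D2L) or CHO-K1 cells (D4.2) were used in radioligand binding assays with [3H]SCH-23390 (D1), [3H]spiperone (D2L) or [3H]dopamine (D4.2). The test compound or its metabolite was tested at a single concentration of 10 μM. Results are expressed as percent inhibition of specific binding.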"}, "Wistar rats": {"tested_on": "Wistar rats", "assay": "Tumor findings in rat 2-year carcinogenicity bioassay", "format": "in vivo", "conditions": "female rats, 2 years", "how_it_was_run": "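Wistar Han rats, 50 per sex per group (100 control females), started at seven weeks old and gavaged daily for 2 years at 0, 20, 60 or 180 mg/kg/day (females) in 1% carboxymethylcellulose/0.1% polysorbate 80. Full tissue list was paraffin-embedded, H&E-stained, examined microscopically and peer reviewed. Histology analysed by two-tailed Fisher's exact test; tumours by multiple testing at 5% significance.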"}, "[1]": {"tested_on": "L5178Y/TK + 1 mouse lymphoma cells", "assay": "Mouse lymphoma in vitro assay", "format": "cell-based", "how_it_was_run": "(§2)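 Genotoxicity screens. Ames: Salmonella strains exposed to 3–3000 μg/plate with and without metabolic activation; read-out was reverse-mutation frequency. Mouse lymphoma: L5178Y/TK+ cells treated for 4 h with S9 (15.7–41.8 μg/mL), for 4 h without S9 (5.23–15.7 μg/mL), and for 24 h without S9; read-out was clone number. Micronucleus: male and female Alderly Park rats given 2000 mg/kg; micronuclei scored 24 or 48 h post-dose.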"}, "[2]": {"biological_target": "human dopamine transporter (Homo sapiens, UniProt Q01959)", "sequence (Q01959 whole entry)": "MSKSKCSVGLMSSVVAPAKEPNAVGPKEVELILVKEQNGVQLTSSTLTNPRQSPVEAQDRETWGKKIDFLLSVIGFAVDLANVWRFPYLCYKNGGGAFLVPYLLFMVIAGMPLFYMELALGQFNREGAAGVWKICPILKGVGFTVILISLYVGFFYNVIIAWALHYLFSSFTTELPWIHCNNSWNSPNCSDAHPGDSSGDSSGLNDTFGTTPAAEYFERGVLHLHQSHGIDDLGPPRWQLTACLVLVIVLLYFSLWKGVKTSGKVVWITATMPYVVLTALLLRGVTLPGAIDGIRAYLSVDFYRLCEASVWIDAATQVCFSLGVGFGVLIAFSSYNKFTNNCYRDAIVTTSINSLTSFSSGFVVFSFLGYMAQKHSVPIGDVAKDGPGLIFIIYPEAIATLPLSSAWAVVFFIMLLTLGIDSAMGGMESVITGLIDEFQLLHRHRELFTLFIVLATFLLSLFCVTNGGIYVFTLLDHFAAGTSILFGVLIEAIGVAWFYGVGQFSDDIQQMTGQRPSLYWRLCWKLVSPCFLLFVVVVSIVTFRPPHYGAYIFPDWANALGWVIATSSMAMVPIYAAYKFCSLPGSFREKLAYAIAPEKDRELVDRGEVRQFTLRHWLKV", "assay": "Dopamine transporter radioligand binding", "how_it_was_run": "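Radioligand displacement of RTI-55 from human dopamine transporter expressed in recombinant CHO-K1 cells. Screened first at 10 μM as percent inhibition of specific binding. Then tested at 10 ascending concentrations in half-log steps. IC50 and Hill coefficient from non-linear least-squares regression; Ki by Cheng–Prusoff; four repeats. IC50 then compared with free systemic Cmax.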"}, "[3]": {"tested_on": "Alderly Park (Wistar derived) rats", "assay": "Rat micronucleus in vivo assay", "conditions": "2000 mg/kg", "how_it_was_run": "as §2"}, "Plasma exposure": {"assay": "Plasma exposure", "format": "in vivo, rat", "conditions": "carcinogenicity bioassay, Ticagrelor 180 mg/kg/day"}, "dopamine D4.2 receptor": {"biological_target": "T1, dopamine D4.2 receptor (Homo sapiens, UniProt P21917, DEL265-296)", "T1 sequence (P21917 with tags, fused parts or gaps DEL265-296)": "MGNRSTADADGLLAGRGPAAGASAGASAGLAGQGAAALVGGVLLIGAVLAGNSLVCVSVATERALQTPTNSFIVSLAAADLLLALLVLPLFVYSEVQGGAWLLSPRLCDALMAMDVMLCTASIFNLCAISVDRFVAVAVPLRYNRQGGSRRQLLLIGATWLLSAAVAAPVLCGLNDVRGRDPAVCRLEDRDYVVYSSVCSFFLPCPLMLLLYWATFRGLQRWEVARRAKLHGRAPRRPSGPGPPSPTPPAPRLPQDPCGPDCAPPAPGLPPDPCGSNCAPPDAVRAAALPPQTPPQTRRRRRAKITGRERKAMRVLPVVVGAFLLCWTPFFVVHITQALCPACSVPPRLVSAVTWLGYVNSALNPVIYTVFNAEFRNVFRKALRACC", "assay": "Dopamine D4.2 receptor radioligand binding", "conditions": "10 μM, human recombinant CHO-K1 cells", "how_it_was_run": "as §1"}, "[4]": {"assay": "Body weight and food consumption in rat 2 year carcinogenicity study", "format": "in vivo", "how_it_was_run": "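Seven-week-old Wistar Han rats, 50 per sex per group, gavaged daily for 2 years with 0, 20, 60 or 180 (female)/120 (male) mg/kg/day. Vehicle was 1% carboxymethylcellulose with 0.1% polysorbate 80 (w/v) at 5 mL/kg. Body weights taken pretreatment, daily to Week 13, then weekly. Analysis by Hartley's jackknifed F-max test and Fisher's F-protected t-test.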"}, "dopamine D1 receptor": {"biological_target": "dopamine D1 receptor (Homo sapiens, UniProt P21728)", "sequence (P21728 whole entry)": "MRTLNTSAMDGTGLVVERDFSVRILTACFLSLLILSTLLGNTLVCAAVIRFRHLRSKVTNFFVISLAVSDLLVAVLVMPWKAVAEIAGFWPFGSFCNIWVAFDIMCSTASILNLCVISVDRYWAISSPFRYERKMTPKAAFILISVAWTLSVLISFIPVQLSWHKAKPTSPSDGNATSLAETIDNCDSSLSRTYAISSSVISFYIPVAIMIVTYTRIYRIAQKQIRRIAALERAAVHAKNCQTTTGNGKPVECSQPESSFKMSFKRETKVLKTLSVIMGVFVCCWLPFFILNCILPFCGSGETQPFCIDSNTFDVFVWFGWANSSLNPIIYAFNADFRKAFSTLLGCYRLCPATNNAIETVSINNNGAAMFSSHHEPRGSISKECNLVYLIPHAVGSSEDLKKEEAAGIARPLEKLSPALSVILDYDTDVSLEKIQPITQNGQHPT", "assay": "Dopamine D1 receptor radioligand binding", "conditions": "10 μM, [3H] SCH-23390, human recombinant CHO cells", "how_it_was_run": "as §1"}, "Protein binding, human": {"assay": "Protein binding, human", "format": "in vitro ADME"}, "[5]": {"assay": "Rat free systemic exposure in carcinogenicity study", "format": "in vivo", "how_it_was_run": "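Satellite carcinogenicity rats (10 per sex per dose) dosed orally at 20, 60 or 180/120 mg/kg/day. Heparinised blood taken on Days 1 and 3 and in Weeks 26 and 52, at 2–24 h post-dose (3 rats per sex per time point). Analysed by protein precipitation and LC-MS/MS.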"}},
  "note": "Marks after values point to notes of the source that are not given here.",
  "data": [
    {"smiles": "CCCSc1nc(N[C@@H]2C[C@H]2c2ccc(F)c(F)c2)c2nnn([C@@H]3C[C@H](OCCO)[C@@H](O)[C@H]3O)c2n1", "note": "[Ticagrelor]", "values": [
      {"measurement": "Inhibition of radioligand binding at the D2L receptor", "setting": "dopamine D2L receptor", "value": "neither Ticagrelor nor metabolite caused inhibition"},
      {"measurement": "Mammary fibroadenoma incidence", "setting": "Wistar rats; 20 mg/kg/day", "value": 22, "unit": "percentage"},
      {"measurement": "Pituitary hyperplasia and adenoma incidence", "setting": "Wistar rats; 20 mg/kg/day", "value": 64, "unit": "percentage"},
      {"measurement": "Uterine adenocarcinoma incidence", "setting": "Wistar rats; 20 mg/kg/day", "value": 10, "unit": "percentage"},
      {"measurement": "Uterine adenosquamous carcinoma incidence", "setting": "Wistar rats; 20 mg/kg/day", "value": 0, "unit": "percentage"},
      {"measurement": "Uterine squamous cell carcinoma incidence", "setting": "Wistar rats; 20 mg/kg/day", "value": 0, "unit": "percentage"},
      {"measurement": "Mammary fibroadenoma incidence", "setting": "Wistar rats; 60 mg/kg/day", "value": 16, "unit": "percentage"},
      {"measurement": "Pituitary anterior lobe adenoma in decedent rats", "setting": "Wistar rats; 60 mg/kg/day", "value": 53, "unit": "percentage"},
      {"measurement": "Pituitary hyperplasia and adenoma incidence", "setting": "Wistar rats; 60 mg/kg/day", "value": 73, "unit": "percentage"},
      {"measurement": "Uterine adenocarcinoma incidence", "setting": "Wistar rats; 60 mg/kg/day", "value": 12, "unit": "percentage"},
      {"measurement": "Uterine adenosquamous carcinoma incidence", "setting": "Wistar rats; 60 mg/kg/day", "value": 2, "unit": "percentage"},
      {"measurement": "Uterine squamous cell carcinoma incidence", "setting": "Wistar rats; 60 mg/kg/day", "value": 0, "unit": "percentage"},
      {"measurement": "Mammary fibroadenoma incidence", "setting": "Wistar rats; 180 mg/kg/day", "value": "2 ^* percentage"},
      {"measurement": "Pituitary anterior lobe adenoma in decedent rats", "setting": "Wistar rats; 180 mg/kg/day", "value": "35 ^* percentage"},
      {"measurement": "Pituitary hyperplasia and adenoma incidence", "setting": "Wistar rats; 180 mg/kg/day", "value": "50 ^* percentage"},
      {"measurement": "Uterine adenocarcinoma incidence", "setting": "Wistar rats; 180 mg/kg/day", "value": "42 ^*** percentage"},
      {"measurement": "Uterine adenosquamous carcinoma incidence", "setting": "Wistar rats; 180 mg/kg/day", "value": 4, "unit": "percentage"},
      {"measurement": "Uterine squamous cell carcinoma incidence", "setting": "Wistar rats; 180 mg/kg/day", "value": 2, "unit": "percentage"},
      {"measurement": "Mouse lymphoma in vitro: Conclusion", "setting": "[1]", "value": "Negative"},
      {"measurement": "Mouse lymphoma in vitro: Results", "setting": "[1]; 15.7–41.8 μg/mL (4 h + S9), 5.23–15.7 μg/mL (4 h − S9), 15.7–36.6 (24 h − S9)", "value": "No increased number of clones associated with treatment"},
      {"measurement": "Inhibition of the dopamine transporter at free systemic Cmax levels", "setting": "[2]; at human free systemic Cmax", "value": "minimal inhibition"},
      {"measurement": "Inhibition of the dopamine transporter at free systemic Cmax levels", "setting": "[2]; at rat free systemic Cmax", "value": "> 50", "unit": "%"},
      {"measurement": "Rat micronucleus in vivo: Conclusion", "setting": "[3]", "value": "Negative"},
      {"measurement": "Rat micronucleus in vivo: Results", "setting": "[3]; M&F, 24 or 48 h post-dose", "value": "No increased frequency of micronuclei at 24 or 48 h post-dose"},
      {"measurement": "Plasma exposure (mean ± SD)", "setting": "Plasma exposure; Day 1, 5 h post dose", "value": "35.9 ± 17.9", "unit": "µM"},
      {"measurement": "Plasma exposure (mean ± SD)", "setting": "Plasma exposure; Week 26, 5 h post dose", "value": "37.9 ± 10.5", "unit": "µM"},
      {"measurement": "Inhibition of radioligand binding at the D4.2 receptor", "setting": "dopamine D4.2 receptor", "value": "neither Ticagrelor nor metabolite caused inhibition"},
      {"measurement": "Body weight lower than the control group by the end of study", "setting": "[4]; female rats, 180 mg/kg/day", "value": "approximately 20%"},
      {"measurement": "Food consumption", "setting": "[4]; female rats, 180 mg/kg/day", "value": "significantly decreased food consumption in 10 out of the last 14 measurements"},
      {"measurement": "Food consumption", "setting": "[4]; male rats", "value": "no consistent food consumption differences"},
      {"measurement": "Body weight difference from the control group at the end of the study", "setting": "[4]; male rats, high dose group (120 mg/kg/day)", "value": "≤ 10", "unit": "%"},
      {"measurement": "Inhibition of radioligand binding at the D1 receptor", "setting": "dopamine D1 receptor", "value": "neither Ticagrelor nor metabolite caused inhibition"},
      {"measurement": "fraction unbound", "setting": "Protein binding, human", "value": 0.008},
      {"measurement": "Rat free systemic exposure maximal concentration (Cmax)", "setting": "[5]; high dose group, based on 99.0% protein binding", "value": 502, "unit": "nM"},
      {"measurement": "Rat free systemic exposure Cmax", "setting": "[5]; low dose group", "value": 43, "unit": "nM"},
      {"measurement": "Rat free systemic exposure Cmax", "setting": "[5]; mid dose group", "value": 157, "unit": "nM"}
    ]}
  ]
}
